{"source": "paper PMC9359741", "about": "(Clinical Cancer Research, 2022)", "key": {"[1]": {"system": "platinum-resistant ovarian cancer (prOVCA)", "experiment": "Phase 2 efficacy", "type": "in vivo, human", "outline": "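Oral test compound 300 mg QD plus anti-PD-1 antibody 200 mg IV Q3W. PD-1/PD-L1 IR cohort: progression on anti-PD-1/PD-L1 (RECIST or irRC). prOVCA cohort: progression ≤6 months after ≥4 platinum cycles. PDA cohort: ≥1 prior systemic line. Investigator assessed best response per RECIST v1.1 and irRC. ORR used confirmed responses with Clopper–Pearson 95% CI; all dosed patients. Screening tissue was profiled for MSI/MMR, TMB and gene expression.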"}, "[2]": {"system": "selected advanced solid tumors", "experiment": "Phase 1b efficacy", "type": "in vivo, human", "conditions": "for ORR, % (95% CI) / ir-ORR, % (95% CI): confirmed", "outline": "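Oral test compound 200–400 mg QD plus anti-PD-1 antibody 2 mg/kg IV Q3W in patients with measurable or evaluable disease. Investigator assessed best response per RECIST v1.1, with immune-related response also evaluated. ORR used confirmed responses with two-sided 95% CI (Clopper–Pearson exact binomial). All patients receiving ≥1 dose were analysed. PD-L1 status came from screening tissue tested locally.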"}}, "note": "“And” between values parts separate entries of the source, which are not always exact repeats. Identical values can stand only once.", "data": [{"smiles": "Cc1cccc(Cn2nc(C3CC3)c3c(NC(=O)c4cnc5cc(OCCN6CCN(C)CC6)ccn45)cccc32)n1", "note": "[ARRY-382]", "values": [{"measurement": "Median OS", "setting": "[1]", "value": "NR (95% CI, 5.3–NR)"}, {"measurement": "Median PFS", "setting": "[1]", "value": "2.1 (95% CI, 1.2–4.1) months"}, {"measurement": "Median irPFS per irRC", "setting": "[1]", "value": "2.5 (95% CI, 1.2–NR) months"}, {"measurement": "Best overall response: CR", "setting": "[1]; N = 11", "value": "0 (0.0) n (%)"}, {"measurement": "Best overall response: NE", "setting": "[1]; N = 11", "value": "2 (18.2) n (%)"}, {"measurement": "Best overall response: PD", "setting": "[1]; N = 11", "value": "5 (45.5%) n (%) and 5 (45.5) n (%)"}, {"measurement": "Best overall response: PR", "setting": "[1]; N = 11", "value": "0 (0.0) n (%)"}, {"measurement": "Best overall response: SD", "setting": "[1]; N = 11", "value": "4 (36.4%) n (%) and 4 (36.4) n (%)"}, {"measurement": "Immune-related best overall response: CR", "setting": "[1]; N = 11", "value": "0 (0.0) n (%)"}, {"measurement": "Immune-related best overall response: NE", "setting": "[1]; N = 11", "value": "5 (45.5) n (%)"}, {"measurement": "Immune-related best overall response: PD", "setting": "[1]; N = 11", "value": "0 (0.0) n (%)"}, {"measurement": "Immune-related best overall response: PR", "setting": "[1]; N = 11", "value": "0 (0.0) n (%)"}, {"measurement": "Immune-related best overall response: SD", "setting": "[1]; N = 11", "value": "6 (54.5) n (%)"}, {"measurement": "ORR, % (95% CI)", "setting": "[1]; confirmed, N = 11", "value": "0.0 (0.0–28.5) %"}, {"measurement": "ir-ORR, % (95% CI)", "setting": "[1]; confirmed, N = 11", "value": "0.0 (0.0–28.5) %"}, {"measurement": "Median OS", "setting": "[2]; 200-mg cohort", "value": "14.7 [95% CI, 5.2–not reached (NR)] months"}, {"measurement": "Median PFS", "setting": "[2]; 200-mg cohort", "value": "4.7 (95% CI, 1.4–33.1) months"}, {"measurement": "Median irPFS per irRC", "setting": "[2]; 200-mg cohort", "value": "3.0 (95% CI, 1.4–16.1) months"}, {"measurement": "DOR of confirmed PR", "setting": "[2]; 200-mg cohort, 1 patient with MSI-High PDA", "value": 29.2, "unit": "months"}, {"measurement": "Median OS", "setting": "[2]; 300-mg cohort", "value": "6.5 (95% CI, 1.0–NR) months"}, {"measurement": "Median PFS", "setting": "[2]; 300-mg cohort", "value": "2.3 (95% CI, 1.3–5.7) months"}, {"measurement": "Median irPFS per irRC", "setting": "[2]; 300-mg cohort", "value": "2.5 (95% CI, 1.4–7.1) months"}, {"measurement": "DOR of confirmed PR", "setting": "[2]; 300-mg cohort, 1 patient with ovarian cancer", "value": 3.1, "unit": "months"}, {"measurement": "Median OS", "setting": "[2]; 400-mg cohort", "value": "7.4 (95% CI, 2.1–14.1) months"}, {"measurement": "Median PFS", "setting": "[2]; 400-mg cohort", "value": "1.4 (95% CI, 0.5–2.6) months"}, {"measurement": "Median irPFS per irRC", "setting": "[2]; 400-mg cohort", "value": "1.3 (95% CI, 0.5–1.5) months"}, {"measurement": "Best overall response: CR", "setting": "[2]; ARRY-382 200 mg, N = 6", "value": "0 (0.0) n (%)"}, {"measurement": "Best overall response: NE", "setting": "[2]; ARRY-382 200 mg, N = 6", "value": "1 (16.7) n (%)"}, {"measurement": "Best overall response: PD", "setting": "[2]; ARRY-382 200 mg, N = 6", "value": "1 (16.7) n (%)"}, {"measurement": "Best overall response: PR", "setting": "[2]; ARRY-382 200 mg, N = 6", "value": "1 (16.7) n (%)"}, {"measurement": "Best overall response: SD", "setting": "[2]; ARRY-382 200 mg, N = 6", "value": "3 (50.0) n (%)"}, {"measurement": "Immune-related best overall response: CR", "setting": "[2]; ARRY-382 200 mg, N = 6", "value": "0 (0.0) n (%)"}, {"measurement": "Immune-related best overall response: NE", "setting": "[2]; ARRY-382 200 mg, N = 6", "value": "1 (16.7) n (%)"}, {"measurement": "Immune-related best overall response: PD", "setting": "[2]; ARRY-382 200 mg, N = 6", "value": "1 (16.7) n (%)"}, {"measurement": "Immune-related best overall response: PR", "setting": "[2]; ARRY-382 200 mg, N = 6", "value": "1 (16.7) n (%)"}, {"measurement": "Immune-related best overall response: SD", "setting": "[2]; ARRY-382 200 mg, N = 6", "value": "3 (50.0) n (%)"}, {"measurement": "Best overall response: CR", "setting": "[2]; ARRY-382 300 mg, N = 6", "value": "0 (0.0) n (%)"}, {"measurement": "Best overall response: NE", "setting": "[2]; ARRY-382 300 mg, N = 6", "value": "0 (0.0) n (%)"}, {"measurement": "Best overall response: PD", "setting": "[2]; ARRY-382 300 mg, N = 6", "value": "3 (50.0) n (%)"}, {"measurement": "Best overall response: PR", "setting": "[2]; ARRY-382 300 mg, N = 6", "value": "1 (16.7) n (%)"}, {"measurement": "Best overall response: SD", "setting": "[2]; ARRY-382 300 mg, N = 6", "value": "2 (33.3) n (%)"}, {"measurement": "Immune-related best overall response: CR", "setting": "[2]; ARRY-382 300 mg, N = 6", "value": "0 (0.0) n (%)"}, {"measurement": "Immune-related best overall response: NE", "setting": "[2]; ARRY-382 300 mg, N = 6", "value": "2 (33.3) n (%)"}, {"measurement": "Immune-related best overall response: PD", "setting": "[2]; ARRY-382 300 mg, N = 6", "value": "0 (0.0) n (%)"}, {"measurement": "Immune-related best overall response: PR", "setting": "[2]; ARRY-382 300 mg, N = 6", "value": "1 (16.7) n (%)"}, {"measurement": "Immune-related best overall response: SD", "setting": "[2]; ARRY-382 300 mg, N = 6", "value": "3 (50.0) n (%)"}, {"measurement": "Best overall response: CR", "setting": "[2]; ARRY-382 400 mg, N = 7", "value": "0 (0.0) n (%)"}, {"measurement": "Best overall response: NE", "setting": "[2]; ARRY-382 400 mg, N = 7", "value": "2 (28.6) n (%)"}, {"measurement": "Best overall response: PD", "setting": "[2]; ARRY-382 400 mg, N = 7", "value": "5 (71.4) n (%)"}, {"measurement": "Best overall response: PR", "setting": "[2]; ARRY-382 400 mg, N = 7", "value": "0 (0.0) n (%)"}, {"measurement": "Best overall response: SD", "setting": "[2]; ARRY-382 400 mg, N = 7", "value": "0 (0.0) n (%)"}, {"measurement": "Immune-related best overall response: CR", "setting": "[2]; ARRY-382 400 mg, N = 7", "value": "0 (0.0) n (%)"}, {"measurement": "Immune-related best overall response: NE", "setting": "[2]; ARRY-382 400 mg, N = 7", "value": "4 (57.1) n (%)"}, {"measurement": "Immune-related best overall response: PD", "setting": "[2]; ARRY-382 400 mg, N = 7", "value": "1 (14.3) n (%)"}, {"measurement": "Immune-related best overall response: PR", "setting": "[2]; ARRY-382 400 mg, N = 7", "value": "0 (0.0) n (%)"}, {"measurement": "Immune-related best overall response: SD", "setting": "[2]; ARRY-382 400 mg, N = 7", "value": "2 (28.6) n (%)"}, {"measurement": "Best overall response: CR", "setting": "[2]; Total, N = 19", "value": "0 (0.0) n (%)"}, {"measurement": "Best overall response: NE", "setting": "[2]; Total, N = 19", "value": "3 (15.8) n (%)"}, {"measurement": "Best overall response: PD", "setting": "[2]; Total, N = 19", "value": "9 (47.4) n (%)"}, {"measurement": "Best overall response: PR", "setting": "[2]; Total, N = 19", "value": "2 (10.5) n (%)"}, {"measurement": "Best overall response: SD", "setting": "[2]; Total, N = 19", "value": "5 (26.3) n (%)"}, {"measurement": "Immune-related best overall response: CR", "setting": "[2]; Total, N = 19", "value": "0 (0.0) n (%)"}, {"measurement": "Immune-related best overall response: NE", "setting": "[2]; Total, N = 19", "value": "7 (36.8) n (%)"}, {"measurement": "Immune-related best overall response: PD", "setting": "[2]; Total, N = 19", "value": "2 (10.5) n (%)"}, {"measurement": "Immune-related best overall response: PR", "setting": "[2]; Total, N = 19", "value": "2 (10.5) n (%)"}, {"measurement": "Immune-related best overall response: SD", "setting": "[2]; Total, N = 19", "value": "8 (42.1) n (%)"}, {"measurement": "ORR, % (95% CI)", "setting": "[2]; ARRY-382 200 mg, N = 6", "value": "16.7 (0.4–64.1) %"}, {"measurement": "ir-ORR, % (95% CI)", "setting": "[2]; ARRY-382 200 mg, N = 6", "value": "16.7 (0.4–64.1) %"}, {"measurement": "ORR, % (95% CI)", "setting": "[2]; ARRY-382 300 mg, N = 6", "value": "16.7 (0.4–64.1) %"}, {"measurement": "ir-ORR, % (95% CI)", "setting": "[2]; ARRY-382 300 mg, N = 6", "value": "16.7 (0.4–64.1) %"}, {"measurement": "ORR, % (95% CI)", "setting": "[2]; ARRY-382 400 mg, N = 7", "value": "0.0 (0.0–41.0) %"}, {"measurement": "ir-ORR, % (95% CI)", "setting": "[2]; ARRY-382 400 mg, N = 7", "value": "0.0 (0.0–41.0) %"}, {"measurement": "ORR, % (95% CI)", "setting": "[2]; Total, N = 19", "value": "10.5 (1.3–33.1) %"}, {"measurement": "ir-ORR, % (95% CI)", "setting": "[2]; Total, N = 19", "value": "10.5 (1.3–33.1) %"}]}]}
